From ChEMBL document CHEMBL5303300, “EUbOPEN Chemogenomics Library - Multiplex” (2023)
Several values for one entry are separate records, joined by “and”; a condition that tells them apart may be missing. Equal entries are not always repeated.

Test system: U2OS
Experiment: Multiplex assay against U2OS
Format: toxicity, cell-based
Conditions: human, number of replicates 2
Method in brief: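 Hoechst33342, BioTracker Green Microtubule Cytoskeleton Dye, MitoTracker Red and Annexin V Alexa Fluor 680 were added to live cells at seeding, and imaging on a CQ1 microscope at 37°C and 5% CO2 followed compound addition. Gating by CellPathfinder machine learning separated cells into Hoechst high-intensity objects or normal cells, then normal cells into healthy, pyknosed or fragmented nuclei, then pyknosed cells into mitotic or apoptotic. Per cents of healthy-nucleus cells are reported for the tubulin, mitochondrial-mass and membrane-permeability phenotypes.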

[1] = 12 h, 1 µM, compound concentration 1 uM
[2] = 12 h, 10 µM, compound concentration 10 uM
[3] = 24 h, 1 µM, compound concentration 1 uM
[4] = 24 h, 10 µM, compound concentration 10 uM
[5] = 48 h, 1 µM, compound concentration 1 uM
[6] = 48 h, 10 µM, compound concentration 10 uM

For `Cl.Clc1ccc2nsnc2c1NC1=NCCN1` [TIZANIDINE HYDROCHLORIDE], the “Population Apoptotic (%)” value [1] was 50% and 55%, the “Population Fragmented Nuclei (%)” value [1] was 14% and 4% and the “Population Healthy Nuclei (%)” value [1] was 75% and 86%. The “Population Hoechst High Intensity Objects (%)” value [1] was 0%, the “Population Membrane Permeable-Phenotype (%)” value [1] was 0% and 1% and the “Population Mitochondria Different-Phenotype (%)” value [1] was 3% and 0%. For the same compound, the “Population Mitotic Cells (%)” value [1] was 50% and 44%, the “Population Normal (%)” value [1] was 100% and the “Population Pyknosed Nuclei (%)” value [1] was 9%. For the same compound, the “Population Tubulin-Different-Phenotype (%)” value [1] was 100% and 96%, the “Population Fragmented Nuclei (%)” value [2] was 7% and 4% and the “Population Healthy Nuclei (%)” value [2] was 89% and 87%. For the same compound, the “Population Hoechst High Intensity Objects (%)” value [2] was 0%, the “Population Membrane Permeable-Phenotype (%)” value [2] was 2% and 0% and the “Population Mitochondria Different-Phenotype (%)” value [2] was 0%. The “Population Normal (%)” value [2] was 100%, the “Population Pyknosed Nuclei (%)” value [2] was 2% and 8% and the “Population Tubulin-Different-Phenotype (%)” value [2] was 68% and 97%. For the same compound, the “Population Apoptotic (%)” value [3] was 100% and 58%, the “Population Fragmented Nuclei (%)” value [3] was 8% and 3% and the “Population Healthy Nuclei (%)” value [3] was 85% and 89%. For the same compound, the “Population Hoechst High Intensity Objects (%)” value [3] was 1% and 0%, the “Population Membrane Permeable-Phenotype (%)” value [3] was 1% and the “Population Mitochondria Different-Phenotype (%)” value [3] was 0% and 1%. For the same compound, the “Population Normal (%)” value [3] was 98% and 100%, the “Population Pyknosed Nuclei (%)” value [3] was 6% and 7% and the “Population Tubulin-Different-Phenotype (%)” value [3] was 100% and 95%. The “Population Fragmented Nuclei (%)” value [4] was 10% and 2%, the “Population Healthy Nuclei (%)” value [4] was 89% and 92% and the “Population Hoechst High Intensity Objects (%)” value [4] was 0%. For the same compound, the “Population Membrane Permeable-Phenotype (%)” value [4] was 0% and 1%, the “Population Mitochondria Different-Phenotype (%)” value [4] was 0% and the “Population Normal (%)” value [4] was 100%. For the same compound, the “Population Pyknosed Nuclei (%)” value [4] was 0% and 5%, the “Population Tubulin-Different-Phenotype (%)” value [4] was 77% and 96% and the “Population Apoptotic (%)” value [5] was 40%. For the same compound, the “Population Fragmented Nuclei (%)” value [5] was 11%, the “Population Healthy Nuclei (%)” value [5] was 78% and the “Population Hoechst High Intensity Objects (%)” value [5] was 1%. For the same compound, the “Population Membrane Permeable-Phenotype (%)” value [5] was 3%, the “Population Mitochondria Different-Phenotype (%)” value [5] was 0% and the “Population Mitotic Cells (%)” value [5] was 60%. The “Population Normal (%)” value [5] was 98%, the “Population Pyknosed Nuclei (%)” value [5] was 10% and the “Population Tubulin-Different-Phenotype (%)” value [5] was 97%. The “Total Cell Count” value [5] was 99, the “Population Apoptotic (%)” value [6] was 88% and 38% and the “Population Fragmented Nuclei (%)” value [6] was 4% and 2%. The “Population Healthy Nuclei (%)” value [6] was 84% and 92%, the “Population Hoechst High Intensity Objects (%)” value [6] was 0% and the “Population Membrane Permeable-Phenotype (%)” value [6] was 2% and 0%. For the same compound, the “Population Mitochondria Different-Phenotype (%)” value [6] was 0%, the “Population Normal (%)” value [6] was 100% and the “Population Pyknosed Nuclei (%)” value [6] was 10% and 4%. The “Population Tubulin-Different-Phenotype (%)” value [6] was 72% and 99%.
For `Cc1ccc2c(N)c(C(=O)NC3CCc4cc(N5CC6CCC(C5)N6)ccc4C3)sc2n1.O=CO` (stereo unspecified), the “Population Apoptotic (%)” value [1] was 100% and 51%, the “Population Fragmented Nuclei (%)” value [1] was 11% and 6% and the “Population Healthy Nuclei (%)” value [1] was 70% and 76%. The “Population Hoechst High Intensity Objects (%)” value [1] was 0%, the “Population Membrane Permeable-Phenotype (%)” value [1] was 16% and 7% and the “Population Normal (%)” value [1] was 100%. For the same compound, the “Population Pyknosed Nuclei (%)” value [1] was 17% and 16%, the “Population Tubulin-Different-Phenotype (%)” value [1] was 19% and 25% and the “Population Apoptotic (%)” value [2] was 36% and 24%. The “Population Healthy Nuclei (%)” value [2] was 22% and 29%, the “Population Hoechst High Intensity Objects (%)” value [2] was 3% and 12% and the “Population Membrane Permeable-Phenotype (%)” value [2] was 16% and 11%. For the same compound, the “Population Mitochondria Different-Phenotype (%)” value [2] was 50% and 51%, the “Population Mitotic Cells (%)” value [2] was 63% and 75% and the “Population Normal (%)” value [2] was 96% and 87%. For the same compound, the “Population Pyknosed Nuclei (%)” value [2] was 35% and 56%, the “Population Tubulin-Different-Phenotype (%)” value [2] was 50% and the “Population Apoptotic (%)” value [3] was 69% and 75%. For the same compound, the “Population Fragmented Nuclei (%)” value [3] was 4% and 5%, the “Population Healthy Nuclei (%)” value [3] was 69% and 77% and the “Population Hoechst High Intensity Objects (%)” value [3] was 0%. The “Population Membrane Permeable-Phenotype (%)” value [3] was 17% and 6%, the “Population Mitotic Cells (%)” value [3] was 30% and 24% and the “Population Normal (%)” value [3] was 100%. The “Population Pyknosed Nuclei (%)” value [3] was 26% and 16%, the “Population Tubulin-Different-Phenotype (%)” value [3] was 26% and 23% and the “Population Apoptotic (%)” value [4] was 56%. The “Population Healthy Nuclei (%)” value [4] was 19% and 22%, the “Population Hoechst High Intensity Objects (%)” value [4] was 8% and 11% and the “Population Mitochondria Different-Phenotype (%)” value [4] was 75% and 69%. The “Population Mitotic Cells (%)” value [4] was 43%, the “Population Normal (%)” value [4] was 91% and 88% and the “Population Pyknosed Nuclei (%)” value [4] was 39% and 64%. The “Population Tubulin-Different-Phenotype (%)” value [4] was 50% and 60%, the “Population Apoptotic (%)” value [5] was 80% and 88% and the “Population Fragmented Nuclei (%)” value [5] was 7% and 5%. For the same compound, the “Population Healthy Nuclei (%)” value [5] was 49% and 66%, the “Population Hoechst High Intensity Objects (%)” value [5] was 0% and the “Population Membrane Permeable-Phenotype (%)” value [5] was 14% and 19%. The “Population Mitochondria Different-Phenotype (%)” value [5] was 25% and 53%, the “Population Mitotic Cells (%)” value [5] was 20% and 11% and the “Population Normal (%)” value [5] was 100%. The “Population Pyknosed Nuclei (%)” value [5] was 43% and 28%, the “Population Tubulin-Different-Phenotype (%)” value [5] was 21% and 40% and the “Population Apoptotic (%)” value [6] was 53% and 87%. The “Population Healthy Nuclei (%)” value [6] was 31% and 12%, the “Population Membrane Permeable-Phenotype (%)” value [6] was 53% and 57% and the “Population Mitochondria Different-Phenotype (%)” value [6] was 84%. For the same compound, the “Population Normal (%)” value [6] was 95% and 83%, the “Population Pyknosed Nuclei (%)” value [6] was 36% and 80% and the “Population Tubulin-Different-Phenotype (%)” value [6] was 100% and 73%.
